Experimental data of several laboratories.
Each line is one published result; the experiments were not run side by side.
Target: Serine/threonine-protein kinase Sgk3 (SGK3, Homo sapiens, UniProt Q96BR1)
Sequence (Q96BR1 1-496, as in one of the studies): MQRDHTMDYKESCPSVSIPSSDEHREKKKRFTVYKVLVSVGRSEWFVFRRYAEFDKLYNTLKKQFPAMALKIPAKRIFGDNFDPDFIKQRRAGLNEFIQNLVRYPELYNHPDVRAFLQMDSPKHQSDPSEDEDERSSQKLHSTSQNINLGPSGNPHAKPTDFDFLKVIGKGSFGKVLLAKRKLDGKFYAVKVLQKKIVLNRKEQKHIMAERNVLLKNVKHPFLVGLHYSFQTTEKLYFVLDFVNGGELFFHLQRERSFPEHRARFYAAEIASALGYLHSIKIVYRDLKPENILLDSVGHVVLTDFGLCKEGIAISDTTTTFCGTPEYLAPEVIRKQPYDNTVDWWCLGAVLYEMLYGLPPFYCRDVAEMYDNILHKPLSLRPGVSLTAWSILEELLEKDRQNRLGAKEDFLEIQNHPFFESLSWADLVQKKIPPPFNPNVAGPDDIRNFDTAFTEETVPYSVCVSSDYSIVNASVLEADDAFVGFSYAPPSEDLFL

`Nc1ncc2c(n1)-c1c([nH]c3ccc(C#CC4CC4)cc13)CCCC2` gave a remaining binding of 100% (binding; competition with immobilised ligand; 1 µM).
The remaining binding of `O=C(Nc1cnc(Oc2ccc(F)cc2)nc1)N1CCc2ncccc2[C@@H]1c1ccc(F)cc1` is reported as 100% (cell-free assay; competition with immobilised ligand; 1 µM).
With `COc1cnc(Nc2cccc(S(N)(=O)=O)c2)nc1N1CCN(c2ccccc2)C(=O)C1` the remaining binding was 100% (binding; competition with immobilised ligand; 1 µM).
The remaining binding of `CN(CCCC(F)(F)F)c1nccc(-c2cnn3ncccc23)n1` is reported as 97% (binding; 1 µM).
With `CCN1CCN(Cc2ccc(C(=O)Nc3ccc(C)c(Oc4ccc5c(c4)CC(=O)N5)c3)cc2C(F)(F)F)CC1` the remaining binding was 100% (binding; competition with immobilised ligand; 1 µM).
`O=C(NCC1CCOCC1)c1n[nH]cc1NC(=O)c1c(F)cccc1F` gave a remaining binding of 78% (binding; competition with immobilised ligand; 1 µM).
`CN(C)c1nccc(-c2cnc3ncccn23)n1` has a remaining binding of 79% (binding; 1 µM).
For `C[C@@]1(Cc2ccc(C#N)cc2)C(=O)N(c2cc(Cl)cc(Cl)c2)c2ncc(C(=O)NC3(c4nc(C5CCC5)no4)CC3)n21`, the remaining binding was 100% (cell-free assay; competition with immobilised ligand; 1 µM).
The remaining binding of `C[C@@H](c1ccc(-n2cnc3c(N)ncnc32)cc1)N1CCc2nn(C)c(Cc3ccccc3)c2C1=O` is reported as 93% (binding; competition with immobilised ligand; 0.1 µM).
For `C[C@@H]1CCN(c2nccc(-c3cnn4ncccc34)n2)C1`, the remaining binding was 87% (binding; 1 µM).
`O=C(NCCCC1CCCCC1)c1ccc(CNC(=O)c2cnn(-c3ccccc3)c2C(F)(F)F)cc1` gave a remaining binding of 92% (cell-free assay; competition with immobilised ligand; 0.1 µM).
`N[C@@H]1CCN(c2nccc(-c3cnn4ncccc34)n2)C1` gave a remaining binding of 100% (binding; 1 µM).
`O=C(NCc1ncc(C(F)(F)F)cc1Cl)c1ccc2c(c1)C1(CCS(=O)(=O)CC1)[C@H](C1CC1)N2S(=O)(=O)c1ccc(F)cc1` has a remaining binding of 99% (cell-free assay; competition with immobilised ligand; 1 µM).
With `CN(C)c1nccc(-c2cnn3ncccc23)n1` the remaining binding was 100% (binding; 1 µM).
The remaining binding of `CCC(=N\O)/C(C)=C/c1ccc(F)cc1` is reported as 81% (cell-free assay; competition with immobilised ligand; 1 µM).
`O=C(NCCCN1CCOCC1)c1ccc(Nc2nccc(-c3cc4ccccc4s3)n2)cc1` gave a remaining binding of 29% (binding; competition with immobilised ligand; 1 µM).
With `Cn1cc(Cl)c2c(Oc3c(F)cc(Nc4cc(Cl)nc(N)n4)cc3F)ccnc21` the remaining binding was 90% (cell-free assay; competition with immobilised ligand; 0.1 µM).
For `Cc1cnc(Nc2ccc(C(=O)N3CCC(N4CCCC4)CC3)cc2)nc1-c1cc2ccccc2s1`, the remaining binding was 7.3% (binding; competition with immobilised ligand; 1 µM).
`CC1CCCN1c1nccc(-c2cnn3ncccc23)n1` (stereo not drawn) gave a remaining binding of 86% (binding; 1 µM).
`O=C(c1ccc(Nc2nccc(-c3cc4ccccc4s3)n2)cc1)N1CCC(N2CCCC2)CC1` gave a remaining binding of 19% (binding; competition with immobilised ligand; 1 µM).
With `C=CC(=O)N1CCC(C(=O)NCC(=O)N2CCN(c3nc(-c4cnc(N)nc4C(F)F)nc(N4CCOCC4)n3)CC2)CC1` the remaining binding was 100% (binding; competition with immobilised ligand; 1 µM).
